Experimental data from ChEMBL document CHEMBL1921744, “Lipophosphonoxins: new modular molecular structures with significant antibacterial properties” (J Med Chem, 2011).
≈ marks a conversion by molar mass, not a printed value. Calls of active or inactive are those of the source. No cut-off for these calls is given here.

Experiments:
Staphylococcus aureus [1] = assay: Antibacterial activity against methicillin-resistant Staphylococcus aureus 4591 after 24 to 48 hrs by microdilution method; type: functional
Outline: (§1)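 Broth microdilution MIC on clinical isolates from Teaching Hospital Olomouc, stored at −80 °C. Compounds were serially diluted in brain heart infusion broth over 200–1.56 μg/mL (sometimes extended to 0.78 μg/mL), with an inoculum of 10⁵⁻⁶ CFU/ml per well. Plates were incubated at 37 °C and read at 24/48 h. MIC was taken as the lowest concentration inhibiting growth.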

Enterococcus faecium [2] = assay: Antibacterial activity against vancomycin-resistant Enterococcus faecium VanA419/ana after 24 to 48 hrs by microdilution method; type: functional; outline: as §1
[3] = tested on: Staphylococcus epidermidis; assay: Antibacterial activity against methicillin-resistant Staphylococcus epidermidis 8700/B after 24 to 48 hrs by microdilution method; type: functional; outline: as §1
[4] = Cytotoxicity against human Erythroid progenitor cells assessed as cell viability after 48 hrs by CellTiter-blue assay; type: cell-based
Outline: (§2)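 Normal human erythroid progenitor cells, expanded from umbilical cord blood, plated at 25000 cells/well immediately before compound addition (added as a 5× predilution in culture medium). Viability by CellTiter-Blue fluorescence 48 h after addition, normalized to untreated cells set as 100%.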

[5] = Cytotoxicity against human Erythroid progenitor cells assessed as maximum safe concentration after 48 hrs by CellTiter-blue assay; type: cell-based; conditions: read-out: Activity; outline: as §2
[6] = Induction of apoptosis in human Erythroid progenitor cells assessed as caspase 3/7 activation after 4 hrs by Caspase-Glo 3/7 assay
Outline: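 Cord-blood-derived human erythroid progenitor cells plated at 25000 cells/well and exposed to compound prediluted in medium. Caspase 3/7 activation read by Caspase-Glo 3/7 luminescence 4 h after addition, normalized to untreated control cells set as 100%.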

Escherichia coli [7] = assay: Antibacterial activity against Escherichia coli after 24 to 48 hrs by microdilution method; type: functional
Outline: (§3)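 Incubation 24/48 h at 37 °C. MIC read as the lowest concentration inhibiting growth. MBC determined by transferring 10 μL from wells onto blood agar, taken as the lowest concentration with no visible growth.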

Pseudomonas aeruginosa = assay: Antibacterial activity against Pseudomonas aeruginosa after 24 to 48 hrs by microdilution method; type: functional; outline: as §3
Enterococcus faecalis [8] = assay: Antibacterial activity against Enterococcus faecalis CCM 4224 after 24 to 48 hrs by microdilution method; type: functional; outline: as §3
Staphylococcus aureus [9] = assay: Antibacterial activity against Staphylococcus aureus CCM 4223 after 24 to 48 hrs by microdilution method; type: functional; outline: as §3
Bacillus subtilis [10] = assay: Antibacterial activity against Bacillus subtilis after 24 to 48 hrs by microdilution method; type: functional; outline: as §3
Streptococcus agalactiae = assay: Antibacterial activity against Streptococcus agalactiae after 24 to 48 hrs by microdilution method; type: functional; outline: as §3
[11] = tested on: Staphylococcus haemolyticus; assay: Antibacterial activity against fluoroquinolone-resistant Staphylococcus haemolyticus 16568 after 24 to 48 hrs by microdilution method; type: functional; outline: as §1
Enterococcus faecalis [12] = assay: Antibacterial activity against Enterococcus faecalis ATCC 29212; type: functional
Enterococcus faecalis [13] = assay: Antibacterial activity against vancomycin-resistant Enterococcus faecalis SR7914; type: functional
Enterococcus faecium [14] = assay: Antibacterial activity against vancomycin-resistant Enterococcus faecium SR7917; type: functional
Bacillus subtilis [15] = assay: Inhibition of Bacillus subtilis RNA polymerase using [alpha-32P]-UTP at 1 mM pretreated for 5 mins measured after 15 mins by electrophoresis analysis
Outline: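 Reconstituted B. subtilis RNAP σA holoenzyme (6 nM) with supercoiled pLK7 template carrying the rrnB P1 promoter (4 ng/μL). Nucleotides: ATP/CTP/GTP 200 μM, UTP 10 μM plus 2 μM [α-³²P]-UTP. Compound at 1 mM; 5 min preincubation at 30 °C, started with RNAP, stopped after 15 min with formamide/EDTA.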

Escherichia coli [16] = assay: Antibacterial activity against permeabilized Escherichia coli DH5[alpha] assessed as log reduction of colony forming unit at 10 uM; type: functional, organism-based
Outline: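 Competent (permeabilized) E. coli DH5α cells were mixed with 5 ng pUC18 (ampR) and serially diluted compound or buffer only. Steps: 30 min on ice, heat shock at 42 °C for 90 s, 5 min on ice, then LB without antibiotic for 1 h at 37 °C with shaking. Plated on LB agarose with ampicillin 100 μg/mL overnight at 37 °C. Colonies counted against the no-compound control.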

Staphylococcus aureus [17] = assay: Antibacterial activity against methicillin-sensitive Staphylococcus aureus ATCC 29213; type: functional; outline: as §3
Staphylococcus aureus [18] = assay: Antibacterial activity against methicillin-resistant Staphylococcus aureus SR3637; type: functional
Enterococcus faecium [19] = assay: Antibacterial activity against Enterococcus faecium ATCC 19434; type: functional; outline: as §3

Row | Structure (SMILES) | MIC (Enterococcus faecium [2]) [µg/mL] | MIC [3] [µg/mL] | IC50 [4] [µg/mL] | MNTC at 48 h [5] [µg/mL] | Activity [6] | MIC (Escherichia coli [7]) [µg/mL] | MIC (Pseudomonas aeruginosa) [µg/mL] | MIC (Enterococcus faecalis [8]) [µg/mL] | MIC (Staphylococcus aureus [9]) [µg/mL] | MIC (Bacillus subtilis [10]) [µg/mL] | MIC (Streptococcus agalactiae) [µg/mL] | further results
1 | CCCCCCCCCCCCCCCCCCOP(=O)(CCN1C[C@@H](O)[C@H](O)C1)OC[C@H]1O[C@@H](n2ccc(=O)[nH]c2=O)[C@H](O)[C@@H]1O (stereo partly specified) | 6.25 (≈ 9.06 µM) | 6.25 (≈ 9.06 µM) | 36 (≈ 52.2 µM) | 15.6 | Non-toxic | > 200 | > 200 | 6.25 (≈ 9.06 µM) | 12.5 (≈ 18.1 µM) | 6.25 (≈ 9.06 µM) | 3.13 (≈ 4.54 µM) | MIC (Staphylococcus aureus [1]): 200 µg/mL (≈ 290 µM)
2 | O=C(N[C@H](CO)[C@H](O)c1ccc([N+](=O)[O-])cc1)C(Cl)Cl [CHLORAMPHENICOL] |  |  |  |  |  |  |  |  |  |  | 2 (≈ 6.19 µM) | 
3 | CCCCCCCCCCCCCCOP(=O)(CCN1C[C@@H](O)[C@H](O)C1)OC[C@H]1O[C@@H](n2ccc(=O)[nH]c2=O)[C@H](O)[C@@H]1O (stereo partly specified) | 12.5 (≈ 19.7 µM) | 12.5 (≈ 19.7 µM) | 58 (≈ 91.5 µM) | 31.2 | Non-toxic | > 200 | > 200 | 12.5 (≈ 19.7 µM) | 12.5 (≈ 19.7 µM) | 6.25 (≈ 9.86 µM) | 6.25 (≈ 9.86 µM) | MIC (Staphylococcus aureus [1]): 25 µg/mL (≈ 39.4 µM); MIC [11]: 12.5 µg/mL (≈ 19.7 µM)
4 | CCCCCCCCCCCCCCCCOP(=O)(CCN1C[C@@H](O)[C@H](O)C1)OC[C@H]1O[C@@H](n2ccc(=O)[nH]c2=O)[C@H](O)[C@@H]1O (single isomer, unassigned; diastereomer 2) |  |  |  |  |  |  |  |  |  |  |  | Activity (Enterococcus faecalis [8]): Active; Activity (Staphylococcus aureus [9]): Active; Activity (Bacillus subtilis [10]): Active; Activity (Streptococcus agalactiae): Active
5 | CN[C@H](CC(C)C)C(=O)N[C@H]1C(=O)N[C@@H](CC(N)=O)C(=O)N[C@H]2C(=O)N[C@H]3C(=O)N[C@H](C(=O)N[C@H](C(=O)O)c4cc(O)cc(O)c4-c4cc3ccc4O)[C@H](O)c3ccc(c(Cl)c3)Oc3cc2cc(c3O[C@@H]2O[C@H](CO)[C@@H](O)[C@H](O)[C@H]2O[C@H]2C[C@](C)(N)[C@H](O)[C@H](C)O2)Oc2ccc(cc2Cl)[C@H]1O [VANCOMYCIN] |  |  |  |  |  |  |  |  |  |  |  | MIC (Enterococcus faecalis [12]): 1 µg/mL (≈ 0.69 µM); MIC (Enterococcus faecalis [13]): > 64 µg/mL; MIC (Enterococcus faecium [14]): > 64 µg/mL
6 | CCCCCCCCCCCCCCCCOCCCOP(=O)(CCN1C[C@H](O)C[C@@H](O)C1)OC[C@H]1O[C@@H](n2ccc(=O)[nH]c2=O)[C@H](O)[C@@H]1O (stereo partly specified) |  |  | 53 (≈ 72.2 µM) | 31.2 | Non-toxic | > 200 | > 200 | 200 (≈ 273 µM) |  | 100 (≈ 136 µM) | 6.25 (≈ 8.52 µM) | inhibition (Bacillus subtilis [15]): inactive
7 | CCCCCCCCCCCCCCCCOP(=O)(CCN1C[C@@H](O)[C@H](O)C1)OC[C@H]1O[C@@H](n2ccc(=O)[nH]c2=O)[C@H](O)[C@@H]1O (mixture of isomers) |  |  |  |  |  |  |  |  |  |  |  | Activity (Escherichia coli [16]): Active
8 | CCCCCCCCCCCCCCCCOCCCOP(=O)(CCN1C[C@@H](O)[C@H](O)C1)OC[C@H]1O[C@@H](n2ccc(N)nc2=O)[C@H](O)[C@@H]1O (stereo partly specified) | 6.25 (≈ 8.69 µM) | 6.25 (≈ 8.69 µM) | 67 (≈ 93.2 µM) | 31.2 | Non-toxic | > 200 | > 200 | 6.25 (≈ 8.69 µM) | 25 (≈ 34.8 µM) | 3.13 (≈ 4.35 µM) | 3.13 (≈ 4.35 µM) | 
9 | CCCCCCCCCCCCCCC[C@H](NC[C@@H](NC(=O)N[C@H](C(=O)O)C(C)C)[C@@H]1CCNC(=N)N1)C(=O)NCCCN[C@H](C(=O)O)[C@H](O[C@@H]1O[C@H](CN)[C@@H](O)[C@H]1O)[C@H]1O[C@@H](n2ccc(=O)[nH]c2=O)[C@H](O)[C@@H]1O |  |  |  |  |  |  |  |  |  |  |  | MIC (Staphylococcus aureus [17]): 2 µg/mL (≈ 1.89 µM); MIC (Staphylococcus aureus [18]): 4 µg/mL (≈ 3.79 µM); MIC (Enterococcus faecalis [12]): 4 µg/mL (≈ 3.79 µM); MIC (Enterococcus faecalis [13]): 4 µg/mL (≈ 3.79 µM); MIC (Enterococcus faecium [19]): 4 µg/mL (≈ 3.79 µM); MIC (Enterococcus faecium [14]): 2 µg/mL (≈ 1.89 µM)
10 | CCCCCCCCCCCCCCCCOCCCOP(=O)(CCN1C[C@H](O)[C@@H](O)C1)OC[C@H]1O[C@@H](n2ccc(=O)[nH]c2=O)[C@H](O)[C@@H]1O (stereo partly specified) | 6.25 (≈ 8.68 µM) | 6.25 (≈ 8.68 µM) | 47 (≈ 65.3 µM) | 31.2 | Non-toxic | > 200 | > 200 | 12.5 (≈ 17.4 µM) |  | 6.25 (≈ 8.68 µM) | 6.25 (≈ 8.68 µM) | inhibition (Bacillus subtilis [15]): inactive
